# PMI act: activators of human phosphomannose isomerase; P34949; purified human PMI, coupled resazurin fluorescence, 20 min; active compounds read high; 1 = vehicle control, 0 substrate-free wells; activation factor at 20 µM; actives 0.005% (n = 190,000); AID 1214;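 active means activation factor of 2 or more at 20 µM, relative to plate controls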
# Target sequence (P34949 whole entry, looked up): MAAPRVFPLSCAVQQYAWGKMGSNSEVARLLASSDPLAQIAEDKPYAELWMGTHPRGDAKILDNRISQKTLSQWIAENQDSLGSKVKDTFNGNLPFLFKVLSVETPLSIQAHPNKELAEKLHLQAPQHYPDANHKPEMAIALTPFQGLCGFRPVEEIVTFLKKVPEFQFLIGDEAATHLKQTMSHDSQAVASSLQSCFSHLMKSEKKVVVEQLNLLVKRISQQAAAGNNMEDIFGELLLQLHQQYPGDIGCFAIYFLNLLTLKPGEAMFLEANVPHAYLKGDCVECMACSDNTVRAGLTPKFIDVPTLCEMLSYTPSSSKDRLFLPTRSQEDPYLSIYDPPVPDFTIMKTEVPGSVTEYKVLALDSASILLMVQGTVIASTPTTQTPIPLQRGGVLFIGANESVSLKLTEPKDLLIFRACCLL
# Lmaj promast: inhibitors of Leishmania major promastigote growth | Leishmania major promastigotes, resazurin fluorescence viability | inhibition, % at 10 µM | actives 9% (n = 200,000); in the data active means inhibition above about 50%;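 further: promastigotes grown with compound for 44 hours at 28 °C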
# WT yeast gro inh: growth inhibition of WT yeast, mitochondrial fusion screen; mitochondrial fusion phenotypic screen, WT strain; inhibition, % at 10 µM; actives 2.1% (n = 190,000); AID 1362; in the data active means inhibition above about 58%; tested in S. cerevisiae
# Diaphorase act: counter-screen for diaphorase-based assays: diaphorase activators and chemical reducers; Diaphorase/resazurin coupled assay, resorufin fluorescence, 16 min; active compounds read high; 1 = vehicle wells, 0 = NADH-free wells; activation factor at 20 µM; actives 0.005% (n = 190,000);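 active means diaphorase activity raised at least twofold by the compound at 20 µM; inactive means activation factor below 2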
#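 Test system: Clostridium kluyveri diaphorase, purified enzyme; input: enzyme 0.07 U/mL final; buffer or medium: 50 mM HEPES pH 7.4 with 4.542 mM MgCl2, 0.005% Tween 20; also added: 0.114 mM NADH and 0.1 mM resazurin, final amounts; schedule: 16 min enzyme reaction, ambient temperature; technique: fluorescence of resorufin, 544 nm excitation, 590 nm emission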
# PMI act hi M6P: PMI (human) activation, high substrate | P34949 | coupled PMI enzyme assay, resazurin fluorescence, 20 min; active compounds read high; 1 = untreated enzyme, 0 = substrate-free blank | activation factor at 20 µM | actives 0.34% (n = 190,000);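 active means activation factor of 2 or more at 20 µM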
#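 Test system: human phosphomannose isomerase with PGI, G6PDH, diaphorase coupling enzymes; Amount: PMI at 15 ng/mL final; Reagent: Mannose-6-phosphate 1.0 mM (near-saturating) plus 0.22 mM NADP+; Timing: 20 min, room temperature; Technique: resorufin fluorescence at Ex 544/Em 590 nm; Dosing: 20 µM single dose.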
# * hit, by the source's call; x = no result given. Only some compounds are listed: those with a hit (about 10% of all), similar ones and a draw of the others.
SMILES,PMI act,Lmaj promast,WT yeast gro inh,Diaphorase act,PMI act hi M6P
CCOC(=O)C1CCN(c2nc3ccccc3nc2C(C#N)C(=O)NCCc2ccccc2)CC1 (centres undefined),0.9,27.6,81.7*,0.7,0.9
COc1ccc(Nc2ncnc3c2cnn3Cc2ccc(C)cc2)cc1,0.8,90.2*,8.1,0.8,0.9
COc1ccc2cc3cc(C(=O)Nc4ccc5c(c4)OCO5)oc3nc2c1,1.2,99.7*,6.0,0.9,1
c1ccc(-c2csc3ncnc(NCCCN4CCOCC4)c23)cc1,1.2,5.8,-9.0,1.1,1.2
CC(c1ccc(F)cc1)n1c(Cn2ncc3ccccc3c2=O)n[nH]c1=S (centres undefined),x,-5.7,-10.9,x,x
O=C(CNc1ccccc1)N/N=C/c1ccc2c(c1)OCCO2,0.9,3.1,-6.5,0.9,0.9
CC(C)c1cc(N2CCN(C(=O)c3ccco3)CC2)n2c(nc3ccccc32)c1C#N,0.9,51.8*,13.7,0.7,0.9
CNC(=S)N1N=C(c2ccccc2)CC1c1ccccc1Cl (centres undefined),0.8,2.1,9.7,0.5,1
O=C(Cn1c(=O)oc2cc(S(=O)(=O)N3CCCC3)ccc21)Nc1cccc(C(F)(F)F)c1,0.9,99.9*,-6.6,1,1
O=C1CN(C(=O)c2ccc(Br)o2)C(c2ccccc2)c2cc(F)ccc2N1 (centres undefined),0.9,92.4*,2.1,0.7,1
O=C1NC(=Nc2cccc(Cl)c2)SC1Cc1cccc(Cl)c1Cl (centres undefined),0.9,-9.2,-9.5,1,0.9
Cc1ccc(C)c(NC(=O)C2=CCN(S(=O)(=O)c3ccc(F)cc3)CC2)c1,1.1,8.8,-7.6,1.1,1.1
CCOc1ccc(CN2CCN(Cc3cccc4c3OCO4)CC2CCO)cc1 (centres undefined),1,76.7*,6.0,1.1,0.9
CCc1cccc(Nc2cnn(C34C[C@@H]5C[C@@H](CC(CC(=O)O)(C5)C3)C4)c(=O)c2Cl)c1,1,-7.6,-0.8,1,1
COc1ccc(-n2c(NCCN(C)C)nc3sc4c(c3c2=O)CCCCC4)cc1,1,58.3*,-10.6,0.9,1
O=C(Nc1ccccc1Cl)c1cc[n+](Cc2ccc([N+](=O)[O-])cc2)cc1,1,-2.6,-16.8,0.9,1
CC(c1cccs1)N(C(=O)Nc1ccccc1)C1CCCCC1 (centres undefined),1,37.8,-4.3,0.9,1
O=C(COc1ccccc1C(=O)Nc1ccccc1)NCCc1ccccc1,0.9,-2.5,7.9,0.9,0.9
Cc1ccccc1Cn1cnc2c(cnn2C(C)(C)C)c1=O,1,59.0*,-3.7,0.9,1
O=C1CSC(c2ccccc2)N1c1nnc(C23CC4CC(CC(C4)C2)C3)s1 (centres undefined),0.9,-0.9,31.7,0.9,0.9
C#Cc1ccc(C(=O)Nc2ccc(N3CCC(C)CC3)c(C(N)=O)c2)cc1,1,-8.6,-7.8,1.1,1
CCOC(=O)c1cnc2ccc(OC)cc2c1Nc1ccc2c(c1)OCCO2,0.9,27.1,76.6*,0.9,0.9
C=CCn1c(N)c(C(=O)OC(C)(C)C)c2nc3ccccc3nc21,0.9,26.4,8.2,0.8,1
CC1Cc2ccccc2N1CC(=O)NC(=O)NC1CCCC1 (centres undefined),1,97.5*,-8.6,0.8,0.9
CC(=O)Nc1ccc(-c2csc(Nc3ncccn3)n2)cc1,1,-6.6,-7.2,1,1
SMILES,PMI act,Lmaj promast,WT yeast gro inh,Diaphorase act,PMI act hi M6P
COc1ccccc1C1CC(c2ccc(NS(C)(=O)=O)cc2)=NN1C(=O)c1ccccc1 (centres undefined),0.8,77.0*,2.9,0.8,0.8
O=C(c1ccc(COc2ccc(Cl)cc2)o1)N1CCN(Cc2ccc3c(c2)OCO3)CC1,0.9,48.0,75.8*,0.8,1
O=c1c(Br)c(Br)cnn1-c1ccccc1,0.9,100.5*,31.9,0.9,1
CN1CCN(C2=CC3=CC(=C(C#N)C#N)CCC3CC2)CC1 (centres undefined),0.7,42.5,-8.8,0.8,0.4
CCOC(=O)c1ccc(NNC(=O)CC)c([N+](=O)[O-])c1,1.1,-3.9,-18.8,1,1.1
Cc1cccc2cc(COC(=O)C(C)C)c(=O)[nH]c12,0.9,-2.2,-43.9,0.9,1
Cn1cccc1Cc1nnc(SCC(=O)Nc2ccc(F)cc2F)n1-c1ccc(F)cc1,1,1.1,-9.3,0.8,1
